In ChEMBL document CHEMBL1132304, “Characterization of "mini-nucleotides" as P2X receptor agonists in rat cardiomyocyte cultures. An integrated synthetic, biochemical, and theoretical study” (1999):
Active and inactive are the calls of the source. The rule behind the calls is not given here.

Legend:
Rattus norvegicus [1] = species: Rattus norvegicus; assay: In vitro effect on intracellular ca++ elevation was determined in comparison to the ATP at 10 uM on rat cardiomyocytes; Ca++ elevation; Not avtive; assay type: functional
Outline: (§1)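 Cultured neonatal rat cardiomyocytes (3-5 days in vitro) on coverglasses were loaded with indo-1, and [Ca²⁺]i was estimated by the 405/495 nm emission ratio method under UV epifluorescence. Ligand was added at 100 µM, with ATP 10 µM as reference. The read-out was [Ca²⁺]i elevation in nM above the 100 nM basal level, from 2-3 experiments.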

Rattus norvegicus [2] = species: Rattus norvegicus; assay: Inhibition of Ca++ elevation was determined in CPX treated cardiac cells in rat; No inhibition; assay type: functional, cell-based
Rattus norvegicus [3] = species: Rattus norvegicus; assay: Inhibition of Ca++ elevation was determined in PPADS treated cardiac cells in rat; Complete inhibition; assay type: functional, cell-based
Rattus norvegicus [4] = species: Rattus norvegicus; assay: In vitro effect on intracellular ca++ elevation in comparison to the ATP at 10 uM on rat cardiomyocytes.; assay type: functional; outline: as §1
Rattus norvegicus [5] = species: Rattus norvegicus; assay: Compound was evaluated 1 min after drug application on rat cardiomyocytes; assay type: functional; set-up: concentration or dose not given beside the values
Outline: (§2)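 Neonatal rat cardiomyocyte cultures (3-5 days in vitro, spontaneously contracting monolayers on collagen/gelatin-coated coverglasses) exposed to ligand at 100 µM. Contraction rate was recorded by video motion detector under phase-contrast microscopy at 37 °C in 95% air/5% CO₂, 1 min after drug application. The read-out was % reduction of heart rate from representative experiments.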

Rattus norvegicus [6] = species: Rattus norvegicus; assay: In vitro effect on intracellular ca++ elevation was determined in comparison to the ATP at 10 uM on rat cardiomyocytes; Ca++ elevation; assay type: functional; outline: as §1
Rattus norvegicus [7] = species: Rattus norvegicus; assay: In vitro effect on intracellular ca++ elevation was determined in comparison to the ATP at 10 uM on rat cardiomyocytes; Not active; assay type: functional; outline: as §1
Rattus norvegicus [8] = species: Rattus norvegicus; assay: Inhibition of Ca++ elevation was determined in PPADS treated cardiac cells in rat; No inhibition; assay type: functional, cell-based
Rattus norvegicus [9] = species: Rattus norvegicus; assay: Inhibition of Ca++ elevation was determined in CPX treated cardiac cells in rat; Complete inhibition; assay type: functional, cell-based
Rattus norvegicus [10] = species: Rattus norvegicus; assay: Inhibition of Ca++ elevation was determined in CPX treated cardiac cells in rat; Complete inhibition; Complete inhibition; assay type: functional, cell-based
Rattus norvegicus [11] = species: Rattus norvegicus; assay: Compound was evaluated 1 min after drug application on rat cardiomyocytes; Not active; assay type: functional; outline: as §2
Rattus norvegicus [12] = species: Rattus norvegicus; assay: Inhibition of Ca++ elevation was determined in PPADS treated cardiac cells in rat; assay type: functional
Outline: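 Neonatal rat cardiomyocyte cultures. Cells were incubated 5 min with 100 µM PPADS (P2-R antagonist) before the agonist was added at 100 µM (ATP at 10 µM). Intracellular Ca²⁺ was measured by the indo-1 405/495 nm emission ratio (Grynkiewicz ratio method). Scored as complete inhibition (+), no inhibition (−), or partial.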

Rattus norvegicus [13] = species: Rattus norvegicus; assay: In vitro effect on intracellular ca++ elevation was determined in comparison to the ATP at 10 uM on rat cardiomyocytes; Ca++ elevation; Not active; assay type: functional; outline: as §1

SMILES | inhibition (Rattus norvegicus [3]) | Reduction of heart rate (Rattus norvegicus [5]) [%] | Ca2+ elevation (Rattus norvegicus [6]) [nM] | also measured
Cn1c(=O)c2c(ncn2CCCOP(=O)(O)O)n(C)c1=O | – | – | – | Ca2+ elevation (Rattus norvegicus [1]): inactive
Cn1cnc2c1c(=O)n(CCCOP(=O)(O)O)c(=O)n2C | – | – | – | Ca2+ elevation (Rattus norvegicus [1]): inactive
CCOc1nc2c(c(=O)n(C)c(=O)n2C)n1CCOP(=O)(O)OP(=O)(O)OP(=O)(O)O | – | – | – | Ca2+ elevation (Rattus norvegicus [1]): inactive
Cn1c(=O)c2c(ncn2CCOP(=O)(O)OP(=O)(O)OP(=O)(O)O)n(C)c1=O | Total inhibition | 64 | – | inhibition (Rattus norvegicus [2]): inactive; Ca2+ elevation (Rattus norvegicus [4]): 87 nM
Cn1c(=O)c2c(nc(Br)n2CCOP(=O)(O)OP(=O)(O)OP(=O)(O)O)n(C)c1=O | – | 32 | 37 | –
CCOc1nc2c(c(=O)n(C)c(=O)n2C)n1CCOP(=O)(O)O | – | – | – | Ca2+ elevation (Rattus norvegicus [7]): inactive
Cn1c(=O)c2c(nc(Cl)n2CCOP(=O)(O)OP(=O)(O)OP(=O)(O)O)n(C)c1=O | Total inhibition | 28 | 29 | inhibition (Rattus norvegicus [2]): inactive
Cn1c(=O)c2c(nc(Cl)n2CCOP(=O)(O)O)n(C)c1=O | – | 95 | 49 | inhibition (Rattus norvegicus [2]): inactive
Cn1cnc2c1c(=O)n(CCOP(=O)(O)OP(=O)(O)OP(=O)(O)O)c(=O)n2C.N.N.N.N | – | 3 | 54 | inhibition (Rattus norvegicus [8]): inactive; inhibition (Rattus norvegicus [9]): Total inhibition
Cn1c(=O)c2c(ncn2CCOP(=O)(O)O)n(C)c1=O | Total inhibition | 16 | 80 | inhibition (Rattus norvegicus [9]): Total inhibition
Cn1cnc2c1c(=O)n(CCOP(=O)(O)O)c(=O)n2C.N.N | Total inhibition | 10 | 61 | inhibition (Rattus norvegicus [10]): Total inhibition
Cn1c(Br)nc2c1c(=O)n(CCOP(=O)(O)OP(=O)(O)OP(=O)(O)O)c(=O)n2C | Total inhibition | 50 | 94 | –
Cn1c(Br)nc2c1c(=O)n(CCOP(=O)(O)O)c(=O)n2C | Total inhibition | – | 80 | inhibition (Rattus norvegicus [2]): inactive; NA (Rattus norvegicus [11]): inactive
Nc1ncnc2c1ncn2[C@@H]1O[C@H](COP(=O)(O)OP(=O)(O)OP(=O)(O)O)[C@@H](O)[C@H]1O [ADENOSINE TRIPHOSPHATE] | – | – | – | inhibition (Rattus norvegicus [2]): inactive; Inhibition (Rattus norvegicus [12]): 60%
Cn1c(Sc2ccccc2)nc2c1c(=O)n(CCOP(=O)(O)O)c(=O)n2C | – | – | – | Ca2+ elevation (Rattus norvegicus [7]): inactive
Cn1c(=O)c2c(nc(Sc3ccccc3)n2CCOP(=O)(O)O)n(C)c1=O | – | – | – | Ca2+ elevation (Rattus norvegicus [7]): inactive
Cn1c(=O)c2c(nc(Sc3ccccc3)n2CCOP(=O)(O)OP(=O)(O)OP(=O)(O)O)n(C)c1=O | – | – | – | Ca2+ elevation (Rattus norvegicus [7]): inactive
Cn1c(=O)c2c(nc(Br)n2CCOP(=O)(O)O)n(C)c1=O | – | 17 | 54 | –
Cn1c(=O)c2c(ncn2CCCOP(=O)(O)OP(=O)(O)OP(=O)(O)O)n(C)c1=O | – | – | – | Ca2+ elevation (Rattus norvegicus [13]): inactive
Cn1cnc2c1c(=O)n(CCCOP(=O)(O)OP(=O)(O)OP(=O)(O)O)c(=O)n2C.N.N.N.N | – | – | 60 | –
